CHOP inhibitor: CHOP inhibition in unfolded protein response. AID 2732. inhibition, % at 10 µM. 220,000 tested, 3.8% active. CHO-K1 CHOP-promoter luciferase, tunicamycin-induced, 15-18 h;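 active means compounds that reduced the stress-induced luciferase reporter signal by more than about 70% of percent inhibition, limit read from the data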;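 further: 0% = tunicamycin plus vehicle and 100% = wells without tunicamycin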
XBP1 UPR activ: adaptive UPR (XBP1) activation. CHO-XBP1 luciferase reporter, IRE1-XBP1 UPR activation, luminescence; percent of tunicamycin response, DMSO as zero. 330,000 tested, 0.33% active. activation, % at 20 µM. AID 463104;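 active means versus positive control, 20 µM dose yields 30% or more activation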;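 further: 100% = tunicamycin at 10 µg/mL and 0% = DMSO only wells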
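incubation = overnight seeding at 37 °C, 6 h compound treatment at 37 °C | assay system = CHO-XBP1 cells stably carrying IRE1-XBP1-driven luciferase reporter | input = 1000 cells per well | detection = luciferase luminescence | dosing = single point, 20 µM final compound, 1% DMSO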
Beta2AR agonist: agonists of human beta-2 adrenergic receptor inducing internalization | P07550 | Am2.2-beta2AR cells, FAP receptor internalization, flow cytometry | response, % (no concentration beside the values) | 340,000 tested, 0.43% active | AID 504454;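 active means response above a set limit, near 3 SD of response in nonfluorescent compounds, cut at about 42% in these data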
VLA-4 inh: inhibition in a human VLA-4 binding assay; P13612; VLA-4 expressing cells, ligand binding flow cytometry; inhibition, % (about 7 µM as worked out from the volumes in the protocol); AID 2557; 330,000 tested, 0.2% active; in the data active means inhibition above about 50%
Target sequence (P13612 whole entry, looked up): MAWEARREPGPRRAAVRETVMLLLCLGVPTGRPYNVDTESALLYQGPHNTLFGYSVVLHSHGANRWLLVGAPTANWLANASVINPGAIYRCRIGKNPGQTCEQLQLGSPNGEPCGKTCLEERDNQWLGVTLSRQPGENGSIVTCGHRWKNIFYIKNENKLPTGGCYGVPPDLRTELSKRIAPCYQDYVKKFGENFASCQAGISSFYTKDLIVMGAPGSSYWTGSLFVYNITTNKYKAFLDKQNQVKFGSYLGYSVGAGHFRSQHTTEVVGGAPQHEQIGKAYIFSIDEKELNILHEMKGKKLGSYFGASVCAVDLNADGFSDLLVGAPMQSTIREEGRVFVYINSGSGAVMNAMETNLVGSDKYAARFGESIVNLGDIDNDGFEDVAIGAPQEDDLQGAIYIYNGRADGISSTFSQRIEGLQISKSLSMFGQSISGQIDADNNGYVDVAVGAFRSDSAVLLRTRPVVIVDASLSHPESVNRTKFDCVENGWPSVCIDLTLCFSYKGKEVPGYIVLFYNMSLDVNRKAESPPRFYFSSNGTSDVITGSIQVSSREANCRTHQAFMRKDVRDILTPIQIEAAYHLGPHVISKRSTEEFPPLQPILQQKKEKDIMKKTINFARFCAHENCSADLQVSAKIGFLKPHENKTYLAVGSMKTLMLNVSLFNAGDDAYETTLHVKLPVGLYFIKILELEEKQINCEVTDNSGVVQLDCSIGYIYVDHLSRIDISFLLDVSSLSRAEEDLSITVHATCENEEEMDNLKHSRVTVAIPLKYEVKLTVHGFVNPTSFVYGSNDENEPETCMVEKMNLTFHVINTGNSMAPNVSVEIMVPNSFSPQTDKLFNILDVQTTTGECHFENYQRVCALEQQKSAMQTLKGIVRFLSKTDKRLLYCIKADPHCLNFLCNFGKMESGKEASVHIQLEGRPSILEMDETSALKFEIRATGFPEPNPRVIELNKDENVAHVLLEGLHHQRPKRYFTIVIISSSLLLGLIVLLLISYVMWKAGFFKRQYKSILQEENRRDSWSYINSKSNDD
CHOP UPR activ: apoptotic UPR (CHOP) activation; CHO-CHOP luciferase reporter, luminescence; percent of tunicamycin response over DMSO baseline; activation, % at 10 µM; 330,000 tested, 0.34% active; AID 449763;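 active means at 10 µM dose, activation of 40% or more, normalized to positive control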;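 further: 100% = tunicamycin at 10 µg/mL and 0% = DMSO alone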
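measured by = luciferase luminescence | assay system = CHO-CHOP cells, stable luciferase reporter of PERK-eIF2a-CHOP signalling | amount = 500 reporter cells seeded per well | timing = 6 h compound exposure at 37 °C after overnight seeding | controls = positive tunicamycin 10 µg/mL, negative DMSO alone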
CHOP confirm: confirmation of CHOP induction inhibitors. AID 504437. CHO-CHOP promoter luciferase reporter, tunicamycin-induced, luminescence. 2,100 tested, 45% active. shares compounds with CHOP inhibitor. inhibition, % at 10 µM;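 active means mean of three repeat readings of reporter signal inhibition above a set limit, cut at about 70% in these data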;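 further: 0% = tunicamycin plus vehicle and 100% = wells lacking tunicamycin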
Active calls of the source: *; x = not tested or not shown. The entries come from a sample that favours hits as a whole.

SMILES | CHOP inhibitor | XBP1 UPR activ | Beta2AR agonist | VLA-4 inh | CHOP UPR activ | CHOP confirm
COc1ccc(NC(=O)/C(Cl)=C(/Cl)S(=O)Cc2ccc(Cl)cc2)cn1 (stereo unspecified) | 107* | -9 | -401 | x | -11 | 140*
S=C(NCc1ccccc1)N1CCCCC1 | 24 | -5 | 5 | -3 | 1 | x
C=CCN(CC(=O)NC1CCCC1)C(=O)C(=O)Nc1ccc2c(c1)OCCO2 | x | -2 | -1 | 1 | -1 | x
O=C(CSc1nnnn1C1CC1)Nc1ccc(S(=O)(=O)N2CCOCC2)cc1 | x | 2 | 2 | 18 | 1 | x
COc1ccc(C(=O)OCC(=O)Nc2ccccc2)cc1[N+](=O)[O-] | 10 | -5 | -4 | -6 | -1 | x
COc1ccc(-n2nc(C(=O)NCC(=O)N3CCC(C)CC3)c3ccccc3c2=O)cc1Cl | x | -3 | -13 | -19 | 3 | x
COc1ccc(S(=O)(=O)NCC(=O)N(CC2CCCO2)C(C(=O)NC2CCCC2)C(C)C)cc1 (stereo unspecified) | x | 2 | -1 | 1 | 4 | x
O=C(Nc1nnc(-c2ccc(Cl)cc2)o1)c1nc2ccccc2s1 | 104* | 0 | 1 | 2 | 0 | -7
O=c1c(Cl)c(Cl)cnn1Cc1ccccc1Cl | 111* | x | x | -3 | x | 26
CCOc1ccccc1NC(=O)c1ccc2c(c1)C(=O)N(CC)C2=O | x | 0 | -4 | -7 | -1 | x
O=C(NC1CCCc2ccccc21)c1cccc(S(=O)(=O)N2CCOCC2)c1 (stereo unspecified) | 12 | 0 | 6 | 26 | -1 | x
COc1ccc(N2C(=O)CC(Sc3nnc(-c4ccccc4)o3)C2=O)cc1 (stereo unspecified) | 109* | -7 | 2 | 38 | -10 | 5
C=CCOC(=O)C1=C(C)NC(SCC)=C(C#N)C1c1ccc(Cl)cc1 (stereo unspecified) | 102* | 5 | 0 | 7 | 0 | 59
CC(Oc1cccc(Cl)c1)C(=O)Nc1ccc(N2CCOCC2)cc1N1CCOCC1 (stereo unspecified) | x | 2 | 11 | 5 | 1 | x
Oc1[nH]c2ccccc2c1N=NC(=S)NCCc1ccccc1 | 105* | x | 10 | -1 | x | 76*
O=c1[nH]c(=S)[nH]c(O)c1N=Nc1ccc(-c2ccccc2)cc1[N+](=O)[O-] | 102* | x | x | x | x | 42
Cc1ccc(-n2c(SCC(=O)NCc3ccco3)nc3sc4c(c3c2=O)CC(C)(C)SC4)cc1 | 9 | -1 | -7 | -4 | 0 | x
O=Cc1ccc(Sc2nnc(-c3ccccc3)o2)c([N+](=O)[O-])c1 | 97* | 8 | 2 | 31 | 0 | -28
Cc1cccc(NCC(=O)N/N=C\c2cccc(Oc3ccccc3)c2)c1 | 104* | 0 | -7 | 5 | -1 | 81*
COc1ccc(C(=O)NC(=O)Nc2cc(C)ccn2)cc1 | 105* | -9 | -10 | -17 | -9 | 103*
C=CCn1c(SCC(=O)Nc2ccc(-c3nc4ccc(C)cc4s3)cc2)nnc1-c1ccccc1 | 100* | x | 1 | 41 | x | 70*
O=Nc1c(O)n(Cc2ccc(Cl)c(Cl)c2)c2ccccc12 | 107* | 2 | 5 | 0 | -1 | 4
Clc1ccc(CSc2ncnc3c2ncn3C2CCCCO2)cc1 (stereo unspecified) | x | x | -2 | x | x | x
Cc1nc(NCCCO)c(C#N)c2c1COC(C)(C)C2 | -1 | 0 | -5 | 6 | 0 | x
Cc1c(C(=O)N2CCOCC2)c(S(=O)(=O)Nc2cccc(C#N)c2)c(C)n1C | x | -5 | -18 | 8 | 2 | x
O=c1c(Cl)c(Cl)cnn1Cc1nnc(-c2ccc(Cl)cc2)o1 | 107* | x | 21 | x | x | 38
CCOC(=O)c1[nH]c(C)c(C(=O)N2CCN(C(=O)c3ccco3)CC2)c1C | 15 | 2 | -5 | -3 | 0 | x
O=C1C(=C2SCCCS2)CC/C1=C\c1ccc(F)cc1 | 108* | -9 | 10 | 7 | -12 | 115*

Screens (PubChem)
